Results as given in ChEMBL document CHEMBL1122083, “Isoxazolidine-3,5-diones as lens aldose reductase inhibitors” (J Med Chem, 1982).

Experiments:
[1] = biological target: Aldo-keto reductase family 1 member B1 (Rattus norvegicus) (UniProt P07943); test: Inhibition of rat lens aldose reductase at 50 uM
Procedure, shortened: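 Enzyme partially purified from rat lenses. Each compound was tested at a single concentration of 50 μM, and percent inhibition was determined by the Hayman and Kinoshita method.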

[2] = pKa value for the compound was determined; format: physicochemical

SMILES	inhibition [1]	pKa [2]
O=C1NOC(=O)C1CCOc1ccccc1 (configuration not stated)	35%	–
COc1ccccc1C1C(=O)NOC1=O (configuration not stated)	0%	–
CC(=O)Nc1ccc(C2(C)C(=O)NOC2=O)cc1 (configuration not stated)	16%	–
O=C1NC(=O)[C@@]2(CCOc3ccc(F)cc32)N1 [SORBINIL]	–	7.85
O=C1NOC(=O)C12Cc1cccc3cccc(c13)C2	5.1%	–
O=C1NOC(=O)C1CCS(=O)(=O)c1ccccc1 (configuration not stated)	32%	–

The next lines start with the values.

inhibition [1]	pKa [2]	SMILES
6.5%	–	O=C1NOC(=O)C1c1ccccn1 (configuration not stated)
87%	–	O=C(O)CN1C(=O)c2cccc3cccc(c23)C1=O
19%	–	O=C1NOC(=O)C1CC[S+]([O-])c1ccccc1 (configuration not stated)
37%	–	O=C1NOC(=O)C1c1cccnc1 (configuration not stated)
75%	–	COc1cccc(C2C(=O)NOC2=O)c1 (configuration not stated)
80%	–	O=C1NOC(=O)C1c1ccccc1C(F)(F)F (configuration not stated)
